The values that follow come from ChEMBL document CHEMBL4257586, “Polyheteroaryl Oxazole/Pyridine-Based Compounds Selected in Vitro as G-Quadruplex Ligands Inhibit Rock Kinase and Exhibit Antiproliferative Activity” (J Med Chem, 2018).

The subject of test [1] is Quadruplex DNA. Briefly: Binding affinity to c-Myc G-quadruplex DNA (unknown origin) by fluorescence spectrophotometric analysis. In kind it is nucleic-acid assay. A digest of the protocol:
(§1)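 Fluorescence titration in 10 mM lithium cacodylate pH 7.2 with 100 mM KCl, 1 cm quartz cell. Ligand at 0.5 μM, excited at 330 or 340 nm, with increasing DNA added (22AG, c-Myc or ds26). Emission over 340/350–650 nm plotted against DNA concentration and fitted by Hill equation to give apparent Ka (1:1).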

The next test has as its system A549. Briefly: Cytotoxicity against human A549 cells assessed as presence of large vesicles at 1 uM after 24 to 48 hrs by Hoechst 33342 staining-based laser confocal microscopy. Type of test: functional, cell-based.
For another test, the target named is T1, Myotonin-protein kinase (Homo sapiens, UniProt Q09013).
T1 sequence (Q09013 whole entry): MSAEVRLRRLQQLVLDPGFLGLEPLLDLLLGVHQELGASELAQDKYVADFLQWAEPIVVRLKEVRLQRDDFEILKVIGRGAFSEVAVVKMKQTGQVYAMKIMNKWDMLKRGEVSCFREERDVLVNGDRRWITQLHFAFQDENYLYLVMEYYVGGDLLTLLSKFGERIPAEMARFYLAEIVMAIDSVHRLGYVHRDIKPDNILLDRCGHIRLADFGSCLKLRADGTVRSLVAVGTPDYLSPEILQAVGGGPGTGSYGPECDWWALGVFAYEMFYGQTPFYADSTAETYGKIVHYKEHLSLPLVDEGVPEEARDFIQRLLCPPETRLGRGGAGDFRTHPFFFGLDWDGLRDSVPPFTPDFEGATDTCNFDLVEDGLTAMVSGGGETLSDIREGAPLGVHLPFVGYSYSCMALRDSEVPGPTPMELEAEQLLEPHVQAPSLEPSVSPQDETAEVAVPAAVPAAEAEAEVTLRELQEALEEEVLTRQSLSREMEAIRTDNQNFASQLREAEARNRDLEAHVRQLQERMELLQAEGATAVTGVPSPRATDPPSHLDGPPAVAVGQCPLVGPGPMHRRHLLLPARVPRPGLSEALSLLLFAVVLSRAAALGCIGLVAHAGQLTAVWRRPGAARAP
The test is described as follows: Inhibition of DMPK (unknown origin) by ATP competition assay. The method, boiled down: (§2)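 Recombinant kinases assayed in duplicate by radioactive filter-binding assay with 33P-ATP; no-compound controls run and each plate validated by Z′. IC50 values determined.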

Test [2] concerns the target T2, Rho-associated protein kinase (Homo sapiens) (UniProt O75116+Q13464). Briefly: Inhibition of ROCK in human Hela cells assessed as formation of long neurite-like extensions at 2 uM by phalloidin-based immunofluorescence assay. Type of test: cell-based. A digest of the protocol: (§3)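 HeLa cells on glass coverslips treated overnight at 2 μM or with DMSO control, then fixed in 4% formaldehyde for 10 min at 37 °C. Actin stained with phalloidin; α-tubulin or anti-phospho-Tyr focal points also labelled, plus DNA. Imaged by confocal microscopy.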

For test [3], the target named is T3, Rho-associated protein kinase 2 (Homo sapiens, UniProt O75116). Briefly: Inhibition of ROCK2 in human HeLa cells assessed as reduction in cofilin phosphorylation at Ser3 at 2 uM after 3 hrs by immunofluorescence assay. Type of test: cell-based. The method, boiled down: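 HeLa cells treated 3 h at 2 or 5 μM, with Y-27632 and untreated controls, then formaldehyde-fixed. Phospho-MYPT1 Thr853 or phospho-cofilin Ser3 immunostained with DNA. Confocal 0.5 μm slices plus z-projection, with acquisition settings fixed from the control.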
Target sequence in this assay (O75116 whole entry, looked up): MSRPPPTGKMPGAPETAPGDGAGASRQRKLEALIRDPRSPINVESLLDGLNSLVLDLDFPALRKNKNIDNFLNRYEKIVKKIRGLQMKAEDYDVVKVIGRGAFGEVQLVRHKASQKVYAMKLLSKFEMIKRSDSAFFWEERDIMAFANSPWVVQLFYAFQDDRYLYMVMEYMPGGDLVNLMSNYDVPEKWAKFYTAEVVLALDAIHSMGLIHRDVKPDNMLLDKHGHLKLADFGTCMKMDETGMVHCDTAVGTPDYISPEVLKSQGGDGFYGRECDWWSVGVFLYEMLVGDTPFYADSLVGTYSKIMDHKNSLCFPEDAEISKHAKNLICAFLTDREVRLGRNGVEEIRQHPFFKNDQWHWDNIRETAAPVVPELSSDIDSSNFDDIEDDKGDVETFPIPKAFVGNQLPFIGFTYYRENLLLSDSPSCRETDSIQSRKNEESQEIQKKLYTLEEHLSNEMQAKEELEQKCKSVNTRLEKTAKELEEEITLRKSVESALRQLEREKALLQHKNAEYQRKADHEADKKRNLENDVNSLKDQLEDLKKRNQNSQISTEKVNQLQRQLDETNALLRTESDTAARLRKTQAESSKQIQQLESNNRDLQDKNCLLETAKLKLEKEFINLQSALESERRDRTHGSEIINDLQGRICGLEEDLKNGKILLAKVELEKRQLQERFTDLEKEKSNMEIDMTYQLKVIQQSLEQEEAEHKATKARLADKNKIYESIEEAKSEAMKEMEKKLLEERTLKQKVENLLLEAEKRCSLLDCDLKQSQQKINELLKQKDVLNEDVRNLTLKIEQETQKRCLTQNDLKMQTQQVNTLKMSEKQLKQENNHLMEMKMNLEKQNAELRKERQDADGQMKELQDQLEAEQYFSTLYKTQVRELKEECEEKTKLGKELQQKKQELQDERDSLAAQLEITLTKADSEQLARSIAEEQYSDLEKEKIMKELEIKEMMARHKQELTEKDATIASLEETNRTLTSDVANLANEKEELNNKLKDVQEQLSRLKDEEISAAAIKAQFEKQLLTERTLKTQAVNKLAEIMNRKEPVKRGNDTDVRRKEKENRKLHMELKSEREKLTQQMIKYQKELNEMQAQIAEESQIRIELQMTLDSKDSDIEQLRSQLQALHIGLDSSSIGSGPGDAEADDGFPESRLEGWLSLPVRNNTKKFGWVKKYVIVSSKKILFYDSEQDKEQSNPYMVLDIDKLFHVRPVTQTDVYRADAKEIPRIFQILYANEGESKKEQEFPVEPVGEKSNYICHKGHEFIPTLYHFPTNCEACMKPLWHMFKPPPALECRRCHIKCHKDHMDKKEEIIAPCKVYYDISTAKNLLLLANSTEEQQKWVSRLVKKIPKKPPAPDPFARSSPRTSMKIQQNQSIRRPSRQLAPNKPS

In test [4] the test system is HeLa. The test is described as follows: Induction of double stranded DNA breaks in human HeLa cells assessed as gamma-H2Ax phosphorylation at 1 uM after 24 to 48 hrs by Hoechst 33342 staining-based laser confocal microscopy. In kind it is functional, cell-based.
The target of test [5] is T3, Rho-associated protein kinase 2. The test is described as follows: Inhibition of ROCK2 (unknown origin) by ATP competition assay. The method, boiled down:
as §2
Target sequence in this assay (O75116 whole entry): as the sequence (O75116 whole entry, looked up) above

The species named for test [6] is Homo sapiens. Briefly: Selectivity index, ratio of IC50 for inhibition of ROCK1 (unknown origin) to IC50 for inhibition of ROCK2 (unknown origin).
In the next test the test system is A-375. Briefly: Antiproliferative activity against human A375 cells after 72 hrs by MTS assay. The following applies: A-375, 72 h. In kind it is functional, cell-based. A digest of the protocol: (§4)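 Cells seeded at day 0 in 96-well plates, serial compound dilutions added at day 1; viable cells read 72 h after drug addition by MTS tetrazolium assay, in triplicate. IC50 taken as concentration halving cell growth. One first trial, then two additional experiments on selected compounds.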
For orientation: Formazan colour is commonly taken as a measure of viable cells.

Test [7] concerns HeLa. The test is described as follows: Induction of cell cycle arrest in human HeLa cells at 1 uM after 48 hrs by propidium iodide-staining based flow cytometry. In kind it is functional. The method, boiled down: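 HeLa cells serum-starved 96 h for synchronization, then released and treated 48 h. Fixed in ice-cold 70% ethanol 1 h, stained with propidium iodide 50 μg/mL plus RNase A 0.2 mg/mL for 15 min at 37 °C, and analyzed by FACS.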

Test [8] relates to dsDNA. Briefly: Binding affinity to duplex 26 DNA (unknown origin) assessed as change in melting temperature at 1 uM by FRET. Type of test: nucleic-acid assay.
Test [9] concerns the target T2, Rho-associated protein kinase (Homo sapiens). The test is described as follows: Inhibition of ROCK in human Hela cells assessed as reduction in cell spreading at 2 uM by phalloidin-based immunofluorescence assay. A digest of the protocol:
as §3

The species named for test [10] is Homo sapiens. Briefly: Selectivity index, ratio of IC50 for inhibition of DMPK (unknown origin) to IC50 for inhibition of ROCK2 (unknown origin).
Test [11] deals with Quadruplex DNA. The test is described as follows: Binding affinity to 6-FAM labeled human telomeric F21T G-quadruplex DNA assessed as change in melting temperature at 1 uM in K+ rich buffer (10 mM KCl, 90 mM LiCl, 10 mM Li cacodylate) by FRET assay. Type of test: nucleic-acid assay. A digest of the protocol: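 FRET melting in duplicate. Dual-labelled oligo (6-FAM/TAMRA) at 0.2 μM with ligand at 1 μM, in 10 mM Li cacodylate pH 7.2. Buffer was 10 mM KCl + 90 mM LiCl for F21T and 1 mM KCl + 99 mM LiCl for FMycT. Sample annealed 90 °C 5 min, cooled to 4 °C overnight. Equilibrated 5 min at 25 °C, then ramped 0.5 °C/min to 95 °C. FAM read 492/516 nm, normalized; Tm taken at the fitted inflection point.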

A further test has as its system NCI-H358. Briefly: Antiproliferative activity against human NCI-H358 cells after 72 hrs by MTS assay. Type of test: functional, cell-based. The following applies: NCI-H358, 72 h. The method, boiled down:
as §4

For test [12], the target named is Rho-associated protein kinase 1 (Homo sapiens, UniProt Q13464). The test is described as follows: Inhibition of ROCK1 (unknown origin) by ATP competition assay. The method, boiled down:
as §2

Test [13] relates to HeLa. The test is described as follows: Cytotoxicity against human HeLa cells assessed as reduction in organization of stress fibers at 1 uM after 24 to 48 hrs by Hoechst 33342 staining-based laser confocal microscopy. Type of test: functional, cell-based.
The test system of another test is A-431. Briefly: Antiproliferative activity against human A431 cells after 72 hrs by MTS assay. In kind it is functional, cell-based. Conditions: A-431, 72 h. The method, boiled down: as §4
Test [14] relates to HeLa. Briefly: Induction of double stranded DNA breaks in human HeLa cells assessed as gamma-H2Ax phosphorylation at 2 uM after 24 to 48 hrs by Hoechst 33342 staining-based laser confocal microscopy. In kind it is functional, cell-based.
Test [15] has as its system dsDNA. Briefly: Binding affinity to duplex 26 DNA (unknown origin) by fluorescence spectrophotometric analysis. In kind it is nucleic-acid assay. The method, boiled down: as §1
For test [16], the system named is HeLa. Briefly: Antiproliferative activity against human HeLa cells after 72 hrs by MTS assay. Type of test: functional, cell-based. A digest of the protocol:
as §4

Test [17] relates to Quadruplex DNA. The test is described as follows: Binding affinity to 22AG G-quadruplex DNA (unknown origin) by fluorescence spectrophotometric analysis. Type of test: nucleic-acid assay. The method, boiled down:
as §1

Broadly, the IC50 is the concentration needed to halve the response being measured. As usually defined, the ΔTm is the change in melting temperature against a reference sample.

Calls of active or inactive are those of the source. No cut-off for these calls is given here.

Sequence of Rho-associated protein kinase 1 (Q13464 whole entry): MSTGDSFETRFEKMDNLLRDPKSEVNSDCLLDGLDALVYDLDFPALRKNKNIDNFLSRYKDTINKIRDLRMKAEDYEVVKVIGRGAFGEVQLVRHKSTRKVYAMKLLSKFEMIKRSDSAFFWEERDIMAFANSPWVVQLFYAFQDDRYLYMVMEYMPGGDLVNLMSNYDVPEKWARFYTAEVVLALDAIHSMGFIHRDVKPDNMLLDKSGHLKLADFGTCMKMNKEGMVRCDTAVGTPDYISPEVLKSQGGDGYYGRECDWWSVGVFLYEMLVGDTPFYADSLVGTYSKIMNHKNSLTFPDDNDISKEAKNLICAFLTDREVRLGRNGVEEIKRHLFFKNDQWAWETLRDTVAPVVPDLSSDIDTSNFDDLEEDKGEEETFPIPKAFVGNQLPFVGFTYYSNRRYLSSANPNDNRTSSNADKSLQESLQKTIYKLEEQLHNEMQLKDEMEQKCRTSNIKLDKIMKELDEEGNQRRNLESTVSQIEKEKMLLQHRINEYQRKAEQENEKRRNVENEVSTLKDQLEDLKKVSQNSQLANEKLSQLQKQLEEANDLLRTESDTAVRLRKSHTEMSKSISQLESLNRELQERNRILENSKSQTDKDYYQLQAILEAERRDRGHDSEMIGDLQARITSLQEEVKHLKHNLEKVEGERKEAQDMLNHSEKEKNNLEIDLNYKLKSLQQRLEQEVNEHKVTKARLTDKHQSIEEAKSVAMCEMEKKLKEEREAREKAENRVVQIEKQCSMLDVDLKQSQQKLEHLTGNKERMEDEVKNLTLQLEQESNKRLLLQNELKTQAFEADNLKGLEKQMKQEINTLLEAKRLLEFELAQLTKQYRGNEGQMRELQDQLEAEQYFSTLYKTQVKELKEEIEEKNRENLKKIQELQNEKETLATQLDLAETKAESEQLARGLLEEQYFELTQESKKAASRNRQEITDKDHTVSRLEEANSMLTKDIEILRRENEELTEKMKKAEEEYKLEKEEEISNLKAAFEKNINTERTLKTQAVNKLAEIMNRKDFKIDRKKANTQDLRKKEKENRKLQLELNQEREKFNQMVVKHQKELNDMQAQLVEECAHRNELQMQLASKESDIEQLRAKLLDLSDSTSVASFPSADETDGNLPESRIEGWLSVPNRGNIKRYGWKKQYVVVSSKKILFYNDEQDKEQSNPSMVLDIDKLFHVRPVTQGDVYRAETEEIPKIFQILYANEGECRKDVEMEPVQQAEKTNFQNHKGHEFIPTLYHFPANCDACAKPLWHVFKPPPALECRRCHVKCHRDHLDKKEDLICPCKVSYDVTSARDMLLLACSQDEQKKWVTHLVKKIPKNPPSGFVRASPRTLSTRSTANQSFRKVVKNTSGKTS
T2 sequence (O75116 whole entry, looked up): as the sequence (O75116 whole entry, looked up) above
T2 sequence (Q13464 whole entry, looked up): as the sequence (Q13464 whole entry) above

As to `c1cc(-c2cnco2)nc(-c2cnc(-c3cccc(-c4cccc(-c5ncc(-c6cccc(-c7cnco7)n6)o5)n4)n3)o2)c1`, the Activity entry with Quadruplex DNA [1] and in the test on Quadruplex DNA [17] was “Dose-dependent effect” in each case. Also, the figures for the Ka in the test with Quadruplex DNA [1], in the test on dsDNA [15] and in the test with Quadruplex DNA [17] were 16 ×10⁶ /M, 3 ×10⁶ /M and 3.9 ×10⁶ /M, respectively. In addition, the result in the test on A549 and in the test on HeLa [13] was Active. The IC50 at Myotonin-protein kinase was over 1000 nM; in test [5], 851 nM; with A-375, 592 nM; in the test with NCI-H358, 3750 nM; in test [12], over 1000 nM; in the test with A-431 it was 541 nM. The compound also yielded an IC50 in the test on HeLa [16] of 134 nM. For the same compound, the inhibition result in test [2], in [3] and in test [9] was “Active” throughout. Besides, the outcome in the test on HeLa [4], with HeLa [7], in the test with dsDNA [8] and in the test on HeLa [14] was inactive. Also, the Ratio IC50 in the test listed under Homo sapiens [6] and in the test listed under Homo sapiens [10] was 1.4 in each case. The shift in melting temperature (ΔTm) with Quadruplex DNA [11] fell in the range of 6 to 9 °C.

For `CN(C)CCOc1cc(-c2ncc(-c3cccc(-c4cnco4)n3)o2)nc(-c2ncc(-c3cccc(-c4cnco4)n3)o2)c1`, the Activity entry with Quadruplex DNA [1] and in the test with Quadruplex DNA [17] was “Dose-dependent effect” in each case. In addition, the Ka with Quadruplex DNA [1] was 22 ×10⁶ /M; with dsDNA [15] it was 1 ×10⁶ /M; with Quadruplex DNA [17], 2.5 ×10⁶ /M. Also, the IC50 at Myotonin-protein kinase is over 1000 nM; in [5], 20 nM; in [12], over 1000 nM. The inhibition entry in test [2] and in [9] was “Active” throughout. Further, the outcome in the test on HeLa [4], with dsDNA [8] and with HeLa [14] was inactive. Also, the Ratio IC50 in the test filed under Homo sapiens [6] and in the test filed under Homo sapiens [10] was over 50 in each case. The shift in melting temperature (ΔTm) in the test with Quadruplex DNA [11] fell in the range of 6 to 9 °C. In addition, the result in the test on HeLa [13] was Active.

On to `c1cc(-c2cnco2)nc(-c2cnc(-c3cccc(-c4ncc(-c5cccc(-c6cnco6)n5)o4)n3)o2)c1`, for which the Activity result in the test with Quadruplex DNA [1] and in the test with Quadruplex DNA [17] was “Dose-dependent effect” each time. The Ka in the test on Quadruplex DNA [1] is 19 ×10⁶ /M; in the test with dsDNA [15], 0.9 ×10⁶ /M; in the test on Quadruplex DNA [17] it was 6.7 ×10⁶ /M. Moreover, the result in the test with A549 and in the test with HeLa [13] was Active. Also, the IC50 on Myotonin-protein kinase is over 1000 nM; in test [5], 29 nM; with A-375, 440 nM; in the test with NCI-H358, 7700 nM; in test [12], over 1000 nM; in the test with A-431 it was 645 nM. This compound showed an IC50 with HeLa [16] of 257 nM. Besides, the inhibition entry in [2], in test [3] and in [9] was “Active” each time. Also, the outcome in the test with HeLa [4], with HeLa [7], in the test with dsDNA [8] and in the test with HeLa [14] was inactive. In addition, the Ratio IC50 in the test listed under Homo sapiens [6] and in the test listed under Homo sapiens [10] was over 50 throughout. The thermal shift (ΔTm) in the test on Quadruplex DNA [11] lay in the range of 6 to 9 °C.
